# Screens as filed in PubChem.
# NPY2 pot ag: potentiates or activates human NPY-Y2 receptor. 220,000 tested, 0.45% active. P49146. cells expressing NPY-Y2, potentiator/agonist read-out. activation, % at 3.6 µM; in the data active = activation above about 27%;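 note: cells stimulated with NPY near EC25 plus isoproterenol at EC100; 0% = vehicle plus submaximal agonist and 100% = vehicle plus saturating agonist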
# NPY-Y1 PAM-ag: human NPY-Y1 potentiation or agonism, primary screen | P25929 | NPY-Y1 expressing cells, potentiator/agonist activation | activation, % at 3.6 µM | 220,000 tested, 0.37% active | AID 1304; in the data active = activation above about 33%, passing the limit was not always enough;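 note: cells stimulated with NPY at EC10 then isoproterenol at EC100; 0% = low agonist plus stimulus and 100% = saturating agonist plus stimulus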
# Target sequence (P25929 whole entry, looked up): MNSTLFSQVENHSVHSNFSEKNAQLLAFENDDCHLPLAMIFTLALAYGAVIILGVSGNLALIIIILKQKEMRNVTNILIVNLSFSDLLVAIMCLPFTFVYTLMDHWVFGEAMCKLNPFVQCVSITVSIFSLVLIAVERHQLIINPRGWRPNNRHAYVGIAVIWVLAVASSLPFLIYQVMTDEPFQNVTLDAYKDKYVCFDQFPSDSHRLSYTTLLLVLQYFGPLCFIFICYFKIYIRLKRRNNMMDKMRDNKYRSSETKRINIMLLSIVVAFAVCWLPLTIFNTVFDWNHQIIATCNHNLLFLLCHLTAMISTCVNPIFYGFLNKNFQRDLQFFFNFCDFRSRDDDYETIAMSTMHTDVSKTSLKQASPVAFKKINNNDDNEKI
# NPY-Y1 antag: NPY-Y1 (human) receptor antagonism; P25929; HEK293-CNG Y1 cells, membrane potential fluorescence; NPY at EC95, then isoproterenol; inhibition, % at 3.6 µM; 200,000 tested, 1% active; AID 1040;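 active = inhibition above the campaign mean inhibition of all tested compounds plus 3 SD, cut at about 20% in these data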;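 note: 0% = DMSO wells given NPY plus isoproterenol and 100% = isoproterenol alone without NPY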
#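 Material: HEK293 Y1/CNG channel cell line; also added: NPY (25 nM), isoproterenol (1 µM), Ro 20-1724 (25 µM); doses: one concentration, 3.6 µM, in 0.4% DMSO; schedule: compound incubation 1 h at room temperature, readout 45 min post-stimulation; technique: membrane potential fluorescence; measure: fluorescence ratio normalized to % inhibition between controls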
# EP2 modulator: EP2 receptor (human) modulation. P43116. EP2-expressing cells, cAMP HTRF FRET, PGE2 co-stimulation. induction, % at 25 µM. 260,000 tested, 0.83% active. AID 940;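 active = compounds whose cAMP rise, as percent of the full-agonist control response, exceeds 60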;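 note: rat C6 glioma line stably carrying human EP2 under a CMV promoter; the protocol text gives 20 µM as final concentration; 100% = response of wells given 1 µM PGE2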
# EP2 antag: blocks the human prostaglandin E2 receptor EP2; P43116; C6 glioma cells expressing human EP2, cAMP TR-FRET; cells stimulated with saturating PGE2; inhibition, % at 25 µM; 260,000 tested, 0.52% active;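 active = percent inhibition above 40 after rounding to a whole number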;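 note: rat C6 glioma host cells with rolipram phosphodiesterase inhibitor present; the protocol text gives 20 µM as final concentration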
# NPY Y2 blocker: blocks the human neuropeptide Y Y2 receptor. P49146. NPY-Y2 expressing cells, antagonist mode. inhibition, % at 2.7 µM. 140,000 tested, 0.99% active; in the data active = inhibition above about 17%;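 note: 0% = vehicle with agonist challenge and 100% = reference antagonist with challenge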
# * = called active by the depositor; · = not tested or not shown; ! = a repeat was not active. In the library only some 2.8% were active in any assay of this set; here they are far more common.
SMILES,NPY2 pot ag,NPY-Y1 PAM-ag,NPY-Y1 antag,EP2 modulator,EP2 antag,NPY Y2 blocker
CC(=O)c1cc(C#N)c(SCCC(C)C)nc1C,3.4,-31.7,1.9,61.5*,5.3,3.4
COc1ccc(C2CC(C(F)(F)F)n3nc(C(=O)O)cc3N2)cc1OC (configuration not stated),4.0,4.7,4.8,61.6*,6.3,2.1
O=C(O)CN1CCN(CCO)CC1,·,·,·,12.3,1.2,·
CSc1ccccc1NC(=O)CN(C1CCCCC1)S(C)(=O)=O,-25.8,1.7,0.5,9.3,5.3,2.6
Cc1cc2cc(CN(CCc3ccccc3)Cc3nnnn3C3CCCCC3)c(=O)[nH]c2cc1C,·,·,·,65.7*,9.8,·
Cc1nc(-c2ccccc2)sc1C(=O)CSc1ccccc1,-8.6,-31.5,21.2*,-2.6,12.4,24.2*
CN(c1ccc(C(=O)N2CCOCC2)cc1)S(C)(=O)=O,7.2,-2.2,2.1,-8.0,146.3*,3.4
Cc1ccc(-n2nnc3c(=O)oc4ccccc4c32)cc1,7.4,-12.1,-13.8,-16.8,86.4*,4.9
CCCn1c(O)c(N=NC(=O)c2ccco2)c2ccccc21,23.0,-7.9,-1.9,5.2,8.4,4.0
CCc1cccc(CC)c1NC(=O)CN1CCN(Cc2ccc3c(c2)OCO3)CC1,·,·,·,-35.5,4.7,·
O=C(Cc1c[nH]c2ccccc12)N1CCc2c(nc(N3CCCCC3)[nH]c2=O)C1,·,·,·,-55.6,8.9,·
CCC(C(=O)Nc1nc2c(s1)C(=O)CC(C)(C)C2)c1ccccc1 (configuration not stated),·,·,·,-35.7,16.2,·
CN(C)c1cc[n+](CC(=O)c2cc3cc(Br)ccc3oc2=O)cc1,·,·,·,-9.8,19.3,·
Nc1nc(-c2ccccc2)c(N=Nc2cccnc2)s1,57.3*,65.3*,-19.3,-70.4,5.6,·
CC1CCN(C(=S)c2cn(Cc3ccccc3F)c3ccccc23)CC1,-16.6,-6.7,45.1*,40.9,19.1,28.8*
COc1cccc(NC(=O)CSc2nnc3c(C)cc4ccc(C)c(C)c4n23)c1,·,·,·,-16.2,8.8,·
Cn1c(=O)oc2cc(S(=O)(=O)NCC3(c4ccccc4)CCOCC3)ccc21,·,·,·,-16.4,0.5,·
CN1C2CC(OC(=O)[C@H](CO)c3ccccc3)CC1C1OC12 (some centres not stated),·,·,·,11.1,6.3,·
C=CCn1c(=O)n2ncnc2c2c3c(sc21)CCCC3,0.6,-14.6,-1.5,18.9,·,6.1
O=C(CSc1nnnn1-c1ccc2c(c1)OCO2)NC1CCCCC1,·,·,·,-24.8,15.9,·
Nc1ccn([C@H]2O[C@H](COC(=O)C34CC5CC(CC(C5)C3)C4)[C@@H](O)[C@@H]2O)c(=O)n1,·,·,·,2.2,51.2*,·
CC(=O)NN1C(=O)/C(=C2/Oc3ccc(-c4ccccc4)cc3N2C)SC1=S,·,·,·,-2.5,6.7,·
COC(=O)C1C2C=CC3(CN(CCc4ccccc4)C(=O)C13)O2 (configuration not stated),-7.1,-18.0,0.3,-9.6,51.0*!,0.0
CCc1nnc(NS(=O)(=O)c2ccc(NC(=S)NC(=O)/C=C/c3ccc(OC)cc3)cc2)s1,9.9,-5.8,0.6,-8.8,104.0*,2.4
CCCC1C(=O)N(c2ccccc2)C1c1ccccc1 (configuration not stated),-4.1,5.0,0.6,64.0*,-3.1,6.7
SMILES,NPY2 pot ag,NPY-Y1 PAM-ag,NPY-Y1 antag,EP2 modulator,EP2 antag,NPY Y2 blocker
CCOc1ccc(-c2noc(-c3ccncc3)n2)cc1OCC,13.1,32.0,-1.7,-18.6,10.4,0.2
Brc1ccc(-c2nc3ccccc3s2)s1,-9.4,-15.3,0.1,-45.6,123.7*,3.6
O=C(c1ccco1)N1CCN(S(=O)(=O)c2ccc(S(=O)(=O)N3CCCCC3)cc2)CC1,·,·,·,-19.0,8.9,·
CC(C)(C)c1ccc(-c2nc(C(N)=O)c3[nH]c(=O)n(CC4CCCO4)c3n2)cc1 (configuration not stated),·,·,·,0.7,12.0,·
CN1CCN(C2=C(Cl)C(=O)C(c3cnc(N4CCCCC4)s3)=C(Cl)C2=O)CC1,-0.7,-3.3,4.7,-56.6,103.6*,2.1
C[C@H]1C[C@@H]2[C@@H]3CCC4=CC(=O)C=C[C@@]4(C)[C@@]3(F)[C@H](O)C[C@@]2(C)[C@]1(O)C(=O)COP(=O)(O)O,·,·,·,14.4,41.6*,·
Cc1ccc(-c2c(C)nn3c(NCCCO)cc(C)nc23)cc1,·,·,·,-2.7,·,·
CC1CCCCC1NC(=O)CN1CCC(O)(c2ccc(F)cc2)CC1 (configuration not stated),9.6,-10.9,-2.7,-0.1,25.0,2.3
O=C(C1CCN(CC2CC=CCC2)CC1)N(CCc1ccccc1)Cc1ccccc1 (configuration not stated),-14.8,-42.3,23.5*,9.9,11.0,18.1*
O=C(Nc1ccc(Cl)c(C(F)(F)F)c1)NC1CC2CCCC(C1)N2C1CC1 (configuration not stated),2.5,-9.0,-2.8,·,40.9*,-0.2
COc1ccc2nc(SCC(=O)NCc3ccco3)c(C#N)cc2c1,·,·,·,-45.4,10.1,·
CN(C)S(=O)(=O)c1ccc(-c2csc(N/N=C/c3ccc(O)cc3)n2)cc1,-9.4,23.7,·,-55.8,103.8*,·
COc1ccc2nc(NC(=O)CN(c3ccc(C)cc3)S(=O)(=O)c3c(C)nn(C)c3C)sc2c1,44.8*,55.1*,-14.4,-14.0,7.1,-9.4
COc1ccc2[nH]c(=O)c(CN(C3CCCCC3)S(=O)(=O)c3ccc(C)cc3)cc2c1,·,·,·,5.4,20.5,·
Cc1cc(/C=N/n2cnnc2)c(C)n1-c1ccc(Cl)cc1,4.3,-18.9,7.0,4.7,0.1,3.0
O=C(Nc1ccc(F)cc1)c1nn(-c2ccccc2)c(=O)cc1Cl,53.1*,63.1*,-11.0,-50.1,9.0,·
Cc1[nH]c2ccccc2c1/C=N/Nc1ccccc1[N+](=O)[O-],101.4*,106.9*,-28.6,-0.4,4.9,·
CCOC(=O)c1oc2ccc(OC)cc2c1CSc1ccccn1,·,·,·,62.3*,18.5,·
CN(C)c1ccc(C(=O)NCCc2nc(-c3cccnc3)n[nH]2)cc1,·,·,·,-11.4,2.5,·
c1ccc(CSc2nnc3c4ccccc4c4ccccc4c3n2)cc1,-10.2,14.6,·,24.5,55.0*!,·
CCOCCCNC(=O)C(c1ccc(Cl)cc1)N1CCC2(CC1)OCCO2 (configuration not stated),36.2*,31.9*,4.2,22.7,7.2,6.9
COc1ccc2c(c1)cc(C)c1nn(CC(=O)N3CCCCC3)c(=O)n12,·,·,·,2.8,·,·
Cc1cccc2cc(CN(Cc3cccs3)C(=O)c3ccccc3)c(=O)[nH]c12,·,·,·,21.2,21.0,·
